From ChEMBL document CHEMBL4145478, “Synthesis and biological evaluation of bifendate derivatives bearing 6,7-dihydro-dibenzo[c,e]azepine scaffold as potential P-glycoprotein and tumor metastasis inhibitors” (Eur J Med Chem, 2018) come the findings set out here.

Where a name gives a salt, the structure may show the parent alone. Calls of active or inactive are those of the source. No cut-off for these calls is given here.

The subject of data set [1] is MDA-MB-231. Briefly: Antimigratory activity against human MDA-MB-231 cells assessed as delay in cell migration at 5 to 45 uM after 4 hrs by crystal violet staining-based chamber migration assay relative to control. It is filed as functional. The essentials:
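MDA-MB-231 cells pretreated 24 h with 5, 15 or 45 μM, suspended in serum-free medium and placed in upper transwell compartment; lower compartment medium with 10% FBS. After 4 h non-migrated cells swabbed off; migrated cells fixed in methanol, stained with 0.5% crystal violet, counted manually in three random fields. Migrated cells expressed as % of control.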

Data set [2] has as its system K562. Briefly: Cytotoxicity against human K562 cells assessed as reduction in cell viability after 72 hrs by MTS assay. Format: cell-based. Particulars: K562, 72 h. The essentials:
(§1)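 Cells (1×10^4/well) in RPMI-1640 grown 24 h, then exposed to a range of concentrations for 72 h at 37 °C, 5% CO₂. MTS added for a further 3 h at 37 °C; absorbance read at 490 nm. IC50 from dose-response curves; means of triplicate experiments.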
(Tetrazolium assays rely on reduction of a dye to a coloured formazan, in cell work by metabolically active cells.)

Data set [3] concerns K562/A02. Briefly: Cytotoxicity against human K562/A02 cells assessed as reduction in cell viability after 72 hrs by MTS assay. Particulars: K562/A02, 72 h. Format: cell-based. The essentials:
as §1

The test system of data set [4] is K562/A02. Briefly: Inhibition of P-gp-mediated drug resistance in human K562/A02 cells assessed as reduction in adriamycin IC50 at 2 uM after 72 hrs by MTS assay relative to adriamycin alone. Format: cell-based. The gist of the method:
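K562/A02 cells exposed to adriamycin with or without 2.0 μM modulator; verapamil 2.0 μM as reference. Viability by MTS after 72 h at 37 °C (absorbance 490 nm), adriamycin IC50 from dose-response curves. Reversal fold = adriamycin IC50 alone / adriamycin IC50 with modulator.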

The subject of data set [5] is MDA-MB-231. The experiment in a line: Antiproliferative activity against human MDA-MB-231 cells after 72 hrs by MTT assay. Format: cell-based. The following applies: MDA-MB-231, 72 h.
The target in data set [6] is 72 kDa type IV collagenase (Homo sapiens) (UniProt P08253). The experiment in a line: Inhibition of MMP2 activity in human MDA-MB-231 cells after 24 hrs by gelatin zymography assay. It is filed as cell-based.
Data set [7] addresses Matrix metalloproteinase-9 (Homo sapiens) (UniProt P14780). The experiment in a line: Inhibition of MMP9 activity in human MDA-MB-231 cells after 24 hrs by gelatin zymography assay.
Data set [8] relates to MDA-MB-231. Briefly: Inhibition of MMP2 expression in human MDA-MB-231 cells after 24 hrs by Western blot analysis. Format: functional, cell-based. The essentials:
(§2)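 MDA-MB-231 cells exposed to 5, 15 or 45 μM for 24 h, then lysed; immunoblotted with antibodies against MMP-2 and MMP-9; detection with BCIP/NBT alkaline phosphatase substrate for 15 min.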
On the technique in general: In western blotting, separated proteins are transferred to a membrane and probed.

Data set [9] concerns K562/A02. The experiment in a line: Inhibition of P-gp mediated efflux in human K562/A02 cells assessed as increase in intracellular Rh123 accumulation after 1 hr by flow cytometric analysis. It is filed as cell-based. The essentials: (§3)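 1×10^6 K562 or K562/A02 cells preincubated 1 h at 37 °C with compound (10 μM single dose; dose-response at 10, 3.3 and 0.3 μM), verapamil or 0.1% DMSO vehicle, then 0.5 μM Rh123 for 30 min. Stopped and washed three times with ice-cold PBS; flow cytometry. Fold change = fluorescence over vehicle; mean ± S.D., three independent experiments.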

For data set [10], the system named is MDA-MB-231. The experiment in a line: Inhibition of MMP9 expression in human MDA-MB-231 cells after 24 hrs by Western blot analysis. Format: functional, cell-based. The essentials: as §2
The target of data set [11] is 72 kDa type IV collagenase (Homo sapiens) (UniProt P08253). The experiment in a line: Residual MMP2 activity in human MDA-MB-231 cells at 5 uM after 24 hrs by gelatin zymography assay relative to control.
Data set [12] relates to K562/A02. The experiment in a line: Effect on P-gp protein expression in human K562/A02 cells at 2 uM after 48 hrs by Western blot analysis. It is filed as functional, cell-based.
The subject of data set [13] is MDA-MB-231. The experiment in a line: Antimigratory activity against human MDA-MB-231 cells assessed as reduction in wound healing after 24 hrs by inverted microscopic analysis. It is filed as functional, cell-based. The essentials: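 Confluent MDA-MB-231 monolayer scratched with 200 μL pipette tip, washed twice with PBS, then exposed to 5, 15 or 45 μM in DMEM with 10% FBS. Wound photographed by inverted microscope at 0 and 24 h. Relative migration = migration distance of treated cells divided by that of control.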

Data set [14] relates to MMP-9 (92 kDa type IV collagenase, Homo sapiens). The experiment in a line: Inhibition of MMP9 activity in human MDA-MB-231 cells at 5 uM after 24 hrs by gelatin zymography assay relative to control; values are per cent of control.
In data set [15] the test system is K562/A02. Briefly: Effect on P-gp mRNA expression in human K562/A02 cells at 2 uM after 48 hrs by RT-PCR analysis. Format: functional, cell-based.
Data set [16] deals with MDA-MB-231. The experiment in a line: Antimigratory activity against human MDA-MB-231 cells assessed as reduction in cell invasion at 5 to 45 uM after 24 hrs by crystal violet staining-based matrigel assay. Format: functional. The gist of the method:
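MDA-MB-231 cells pretreated 24 h with 5, 15 or 45 μM, seeded in serum-free medium into transwell chambers precoated with matrigel (40 μg/100 μL/chamber, 37°C, 1 h); lower compartment medium with 10% FBS. Incubation 24 h, then invaded cells stained with crystal violet and counted in three random fields; expressed as % of control.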

Data set [17] deals with K562. Briefly: Effect on intracellular Rh123 accumulation in human K562 cells at 0.3 to 10 uM after 1 hr by flow cytometric analysis. It is filed as functional, cell-based. The gist of the method: as §3
(Flow cytometry measures light scatter and fluorescence of single cells or particles in a stream.)

Data set [18] can be described thus: Selectivity ratio of IC50 for human K562/A02 cells to IC50 for human K562 cells. Format: ADME. Particulars: K562/A02 cells and K562 cells, read-out: Ratio IC50.

72 kDa type IV collagenase (Homo sapiens), sequence (P08253 110-660 limits assumed): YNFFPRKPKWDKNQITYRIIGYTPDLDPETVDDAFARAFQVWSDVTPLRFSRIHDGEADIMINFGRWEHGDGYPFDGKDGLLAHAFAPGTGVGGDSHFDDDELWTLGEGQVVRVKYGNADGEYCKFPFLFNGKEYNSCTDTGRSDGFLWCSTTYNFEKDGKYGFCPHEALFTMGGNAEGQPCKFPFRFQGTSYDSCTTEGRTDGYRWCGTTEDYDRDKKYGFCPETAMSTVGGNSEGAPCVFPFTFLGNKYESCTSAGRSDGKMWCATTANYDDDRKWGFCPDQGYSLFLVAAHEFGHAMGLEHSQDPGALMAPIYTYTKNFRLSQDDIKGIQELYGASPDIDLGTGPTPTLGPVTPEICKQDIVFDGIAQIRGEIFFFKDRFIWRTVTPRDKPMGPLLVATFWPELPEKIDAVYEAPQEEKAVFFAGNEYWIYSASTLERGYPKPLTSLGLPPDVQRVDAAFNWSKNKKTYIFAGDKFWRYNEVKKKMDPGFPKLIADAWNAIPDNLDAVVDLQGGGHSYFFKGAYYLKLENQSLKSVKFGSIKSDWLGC
Matrix metalloproteinase-9 (Homo sapiens), sequence (P14780 whole entry): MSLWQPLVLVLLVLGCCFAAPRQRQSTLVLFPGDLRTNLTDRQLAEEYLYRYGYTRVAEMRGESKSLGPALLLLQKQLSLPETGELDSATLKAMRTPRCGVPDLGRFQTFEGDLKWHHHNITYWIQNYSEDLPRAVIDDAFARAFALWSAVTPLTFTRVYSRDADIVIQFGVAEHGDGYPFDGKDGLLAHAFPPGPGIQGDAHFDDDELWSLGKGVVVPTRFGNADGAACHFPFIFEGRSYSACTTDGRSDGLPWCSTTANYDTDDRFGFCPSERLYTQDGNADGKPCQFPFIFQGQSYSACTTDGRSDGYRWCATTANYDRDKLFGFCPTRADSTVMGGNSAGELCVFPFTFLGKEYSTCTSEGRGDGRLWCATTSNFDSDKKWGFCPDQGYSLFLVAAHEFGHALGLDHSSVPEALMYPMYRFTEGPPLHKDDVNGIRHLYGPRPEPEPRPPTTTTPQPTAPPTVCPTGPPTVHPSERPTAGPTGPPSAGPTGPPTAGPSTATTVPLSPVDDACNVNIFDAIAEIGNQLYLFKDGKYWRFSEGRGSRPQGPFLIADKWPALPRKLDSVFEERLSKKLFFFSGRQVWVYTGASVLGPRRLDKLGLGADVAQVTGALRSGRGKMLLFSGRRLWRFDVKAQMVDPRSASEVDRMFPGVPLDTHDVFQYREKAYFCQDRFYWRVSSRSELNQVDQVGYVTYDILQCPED

In the case of `COc1cc(C(=O)NCCN2Cc3cc(OC)c4c(c3-c3c(cc(OC)c5c3OCO5)C2)OCO4)cc(OC)c1OC`, in the data set on MDA-MB-231 [1], the Activity was found to be 65.7%. Further, the IC50 (in general, the concentration at which inhibition is half-maximal) in the data set with K562 [2] is 16.9 µM; with K562/A02 [3], 47.2 µM; in the data set on MDA-MB-231 [5], 85.8 µM. In the data set with K562/A02 [4], the fold change (FC) stood at 3.82. The inhibition entry (in data set [6]; in [7]; in the data set on MDA-MB-231 [8]; in the data set on K562/A02 [9]; in the data set with MDA-MB-231 [10]) was “Dose-dependent effect” in each case. Besides, the residual activity – broadly, the activity still measured, relative to the control – in data set [11] stood at 59.1%; in data set [14] it was 58.2%. The result with K562/A02 [12] and in the data set on K562/A02 [15] was inactive. For the same compound, the outcome in the data set on MDA-MB-231 [13] and in the data set on MDA-MB-231 [16] was Active. Besides, the inhibition entry in the data set on K562 [17] was “inactive”.
With `COc1cccc2c1C(=O)c1c(O)c3c(c(O)c1C2=O)C[C@@](O)(C(=O)CO)C[C@@H]3O[C@H]1C[C@H](N)[C@H](O)[C@H](C)O1` [DOXORUBICIN HYDROCHLORIDE], the results for the IC50 with K562 [2] and in the data set on K562/A02 [3] were 0.39 µM and 25 µM, respectively. Besides, the selectivity ratio in data set [18] came to 64.
Consider `COc1cc2c(c3c1OCO3)-c1c(cc(OC)c3c1OCO3)CN(CCCCCCNC(=O)c1ccc(C)cc1)C2`, for which the IC50 came out at 8.18 µM with K562 [2] and 23.3 µM in the data set on K562/A02 [3].
For `COc1cc(C(=O)NCCCCCCN2Cc3cc(OC)c4c(c3-c3c(cc(OC)c5c3OCO5)C2)OCO4)cc(OC)c1OC`, in that order: 11.8 µM and 31.8 µM.
For `COc1cc2c(c3c1OCO3)-c1c(cc(OC)c3c1OCO3)CN(CCCCCCNC(=O)c1ccc(Cl)c(Cl)c1)C2`, in that order: 5.07 µM and 11.5 µM.
For `COc1ccccc1NC(=O)CCN1Cc2cc(OC)c3c(c2-c2c(cc(OC)c4c2OCO4)C1)OCO3`, in that order: 23.1 µM and 72.9 µM.
Consider `COc1ccccc1C(=O)NCCN1Cc2cc(OC)c3c(c2-c2c(cc(OC)c4c2OCO4)C1)OCO3`, for which the half-maximal inhibitory concentration (IC50) in the data set on K562 [2] was 15 µM; with K562/A02 [3], 63.9 µM.
Taken in the same sequence, the figures for `COc1ccccc1C(=O)NCCCCCCN1Cc2cc(OC)c3c(c2-c2c(cc(OC)c4c2OCO4)C1)OCO3` were 11 µM and 26.2 µM.
On to `COc1ccc(C(=O)NCCN2Cc3cc(OC)c4c(c3-c3c(cc(OC)c5c3OCO5)C2)OCO4)cc1OC`, for which the IC50 in the data set on K562 [2] came out at 30.5 µM; in the data set with K562/A02 [3], 65.8 µM. Further, in the data set with K562/A02 [9], the inhibition result was “Dose-dependent effect”. In addition, in the data set with K562 [17], the inhibition entry is “inactive”.
With `COc1cc2c(c3c1OCO3)-c1c(cc(OC)c3c1OCO3)CN(CCCCCCNC(=O)c1ccc(Cl)cc1)C2`, the IC50 in the data set with K562 [2] came to 5.85 µM; with K562/A02 [3] it was 18.4 µM.
As to `COc1cc2c(c3c1OCO3)-c1c(cc(OC)c3c1OCO3)CN(CCCCCCNC(=O)c1cccs1)C2`, the half-inhibitory concentration (IC50) with K562 [2] came out at 12.5 µM; in the data set on K562/A02 [3], 29 µM.
For `COc1ccc(NC(=O)CCN2Cc3cc(OC)c4c(c3-c3c(cc(OC)c5c3OCO5)C2)OCO4)cc1`, in that order: 29.8 µM and 43.2 µM.
Taken in the same sequence, the figures for `COc1ccc(C(=O)NCCCCCCN2Cc3cc(OC)c4c(c3-c3c(cc(OC)c5c3OCO5)C2)OCO4)cc1OC` were 14.1 µM and 28.3 µM.
Take `COc1cc2c(c3c1OCO3)-c1c(cc(OC)c3c1OCO3)CN(CCCCCCNC(=O)c1ccc(Cl)cc1Cl)C2`: the IC50 in the data set on K562 [2] was 13.7 µM; in the data set with K562/A02 [3], 34.5 µM.
For `COc1cc2c(c3c1OCO3)-c1c(cc(OC)c3c1OCO3)CN(CCNC(=O)c1ccc(C)cc1)C2`, in that order: 14.4 µM and 28.2 µM.
In the case of `COc1cc2c(c3c1OCO3)-c1c(cc(OC)c3c1OCO3)CN(CCc1ccc3c(c1)OCO3)C2`, the IC50 in the data set with K562 [2] was 51.4 µM; in the data set with K562/A02 [3], over 100 µM. The fold change (FC) with K562/A02 [4] is 3.99.
Take `COc1ccc(NC(=O)CCN2Cc3cc(OC)c4c(c3-c3c(cc(OC)c5c3OCO5)C2)OCO4)cc1OC`: the Activity in the data set with MDA-MB-231 [1] came out at 54.8%. In addition, the IC50 turned out to be 34.8 µM in the data set with K562 [2], 69.9 µM in the data set on K562/A02 [3] and 80.5 µM in the data set with MDA-MB-231 [5]. In addition, the fold change (FC) in the data set with K562/A02 [4] came out at 5.76. For the same compound, the inhibition result (in data set [6]; in [7]; in the data set with MDA-MB-231 [8]; with K562/A02 [9]; with MDA-MB-231 [10]) was “Dose-dependent effect” each time. The residual activity in data set [11] was 52.8%; in data set [14], 52.6%. The result in the data set on K562/A02 [12] and with K562/A02 [15] was inactive. Also, the result with MDA-MB-231 [13] and in the data set on MDA-MB-231 [16] was Active. Besides, in the data set on K562 [17], the inhibition result is “inactive”.
